According to ChEMBL document CHEMBL1148520, “5-(Dimethoxymethyl)-2'-deoxyuridine: a novel gem diether nucleoside with anti-orthopoxvirus activity” (J Med Chem, 2006):

What was measured:
Vaccinia virus = experiment: Antiviral activity against vaccinia virus Copenhagen assessed as plaque reduction in HFF cells; format: functional, organism-based; conditions: Orthopoxvirus vaccinia
Cowpox virus [1] = experiment: Antiviral activity against cowpox virus Brighton measured as cytopathogenicity in HFF cells; format: functional, organism-based
Cowpox virus [2] = experiment: Antiviral activity against cowpox virus Brighton by plaque reduction in HFF cells; format: functional, organism-based
HFF = experiment: Cytotoxicity against HFF cell line by neutral red toxicity assay; format: functional; conditions: Homo sapiens
How it was run: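 Confluent uninfected HFF monolayers exposed to various drug concentrations for 7 days at 37 °C. Viability read by neutral red uptake. CC50 is the concentration reducing neutral red uptake by 50%.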

Structure (SMILES) | EC50 (Vaccinia virus) [µM] | EC50 (Cowpox virus [1]) [µM] | EC50 (Cowpox virus [2]) [µM] | CC50 (HFF) [µM]
CCOC(OCC)c1cn(C2C[C@H](OC(C)=O)[C@@H](COC(C)=O)O2)c(=O)[nH]c1=O (stereo not given in full) | 79 | 52.4 | 25.8 | > 300
COC(OC)c1cnc(O)nc1O | – | > 300 | – | > 300
CC(=O)OC[C@H]1OC(n2cc(C3OCCCO3)c(=O)[nH]c2=O)C[C@@H]1OC(C)=O (stereo not given in full) | – | > 300 | – | > 300
CC(=O)OC[C@H]1OC(n2cc(C=O)c(=O)[nH]c2=O)C[C@@H]1OC(C)=O (stereo not given in full) | – | > 300 | – | > 300
COC(OC)c1cn(C2C[C@H](OC(C)=O)[C@@H](COC(C)=O)O2)c(=O)[nH]c1=O (stereo not given in full) | – | > 300 | – | > 300
COC(OC)c1cn(C2C[C@H](O)[C@@H](CO)O2)c(=O)[nH]c1=O (stereo not given in full) | 9 | 11.7 | 7.4 | > 300
O=Cc1cn([C@H]2C[C@H](O)[C@@H](CO)O2)c(=O)[nH]c1=O | – | > 300 | – | > 300
CC(=O)OC[C@H]1OC(n2cc(C3OCCO3)c(=O)[nH]c2=O)C[C@@H]1OC(C)=O (stereo not given in full) | – | > 300 | – | > 300
CCOC(OCC)c1cn(C2C[C@H](O)[C@@H](CO)O2)c(=O)[nH]c1=O (stereo not given in full) | – | > 60 | – | > 300
O=c1[nH]c(=O)n(C2CC(O)[C@@H](CO)O2)cc1C1OCCO1 (single isomer, unassigned) | – | > 300 | – | > 300
O=c1[nH]c(=O)n(C2CC(O)[C@@H](CO)O2)cc1C1OCCCO1 (single isomer, unassigned) | – | > 300 | – | > 300
Nc1ccn(C[C@@H](CO)OCP(=O)(O)O)c(=O)n1 [CIDOFOVIR] | 9 | 8.3 | 9 | > 300
